The values below come from ChEMBL document CHEMBL1157725 (Bioorg Med Chem, 2010).

For one assay, the system named is A10. Briefly: Inhibition of tubulin in rat A10 cells assessed as disappearance of microtubule network at 20 uM after 18 hrs by fluorescence microscopy. The assay is classed as cell-based. The procedure, abridged:
(§1)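 A-10 cells plated on glass coverslips and treated with compound at varying concentrations for 18 h. After fixation, microtubules immunostained with a β-tubulin antibody (indirect immunofluorescence) and nuclei stained with DAPI. Read by fluorescence microscopy. Percentage of cellular microtubule loss estimated visually across the concentration range.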

Assay [1] can be described thus: Inhibition of tubulin in rat A10 cells assessed as induction of cellular microtubule disassembly after 18 hrs by indirect immunofluorescence technique. Type of assay: cell-based. To be noted: A10, 18 h. The procedure, abridged: as §1
A short description of assay [2]: Inhibition of tubulin polymerization by turbidimetry. Summed up: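 Tubulin at 10 µM (1.0 mg/mL). Polymerization followed turbidimetrically at 350 nm in temperature-controlled spectrophotometers.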
Assay [3] in a line: Displacement of [3H]colchicine from tubulin at 5 uM by DEAE-cellulose filter method.
Assay [4] is described as follows: Displacement of [3H]colchicine from tubulin at 50 uM by turbidimetry. To be noted: in the assay text read “by DEAE-cellulose filter method” for “by turbidimetry”. Summed up:
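Binding of [³H]colchicine to tubulin (1.0 µM, 0.1 mg/mL) is measured by the DEAE-cellulose filter method. The radioligand is at 5.0 µM and test agents at 5 or 50 µM. Each is run in triplicate.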

For another assay, the system named is MCF7. Nature of the assay: Antiproliferative activity against human MCF7 cells after 24 hrs by SRB assay. The assay is classed as functional, cell-based. The note with it: MCF7, 24 h. Summed up: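 MCF-7 cells are grown for 24 h with or without drug, then for a further 48 h. Total cell protein is measured by sulforhodamine B staining, and the IC₅₀ is derived from it.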

Structures are written as SMILES. Active and inactive are the calls of the source. The rule behind the calls is not given here.

Consider `COc1ccc(/C=C/C(=O)c2cc(OC)c(OC)c(OC)c2)cc1O`, for which the outcome with A10 was Active. In addition, in assay [1], the EC50 is 0.98 µM. The 50% inhibitory concentration (IC50) stood at 2.6 µM in assay [2] and 0.11 µM with MCF7. Further, the figures for the inhibition in assay [3] and in assay [4] were 88% and 101%, respectively.

Take `COc1ccc(C(=O)/C=C/c2cc(OC)c(OC)c(OC)c2)cc1O`: the EC50 in assay [1] was 18 µM. Further, the IC50 in assay [2] was above 40 µM; in the assay on MCF7, above 2.5 µM.
